Source: ChEMBL document CHEMBL3091459, “Inhibitory effect of the gallotannin corilagin on dextran sulfate sodium-induced murine ulcerative colitis” (J Nat Prod, 2013)
Activity calls are given as the source filed them. No cut-off for these calls is given here.

Columns and labels:
Type in all cases: functional, organism-based
[1] = tested on: Mus musculus; assay: Antiulcerative colitis activity in C57BL/6 mouse assessed as recovery of DSS-induced body weight loss at 7.5 to 30 mg/kg, ip qd administered on day 6 to 12 post DSS-challenge measured on day 9
Summary of the method: (§1)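 In male C57BL/6 mice given 2.0% (w/v) DSS in drinking water days 0–5, then dosed ip daily days 6–12 (n = 8), body weight was checked daily. Change was also taken as weight before induction minus weight just before sacrifice on day 13.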

[2] = tested on: Mus musculus; assay: Antiapoptotic activity in C57BL/6 mouse assessed as reduction of DSS-induced cleaved caspase-9 level in colon at 7.5 to 30 mg/kg, ip qd administered on day 6 to 12 post DSS-challenge measured on day 13 by Western blotting analysis
Summary of the method: (§2)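 Male C57BL/6 mice (7–8 wk) given 2.0% (w/v) DSS in drinking water days 0–5. Colitic mice were selected on day 6 and dosed ip once daily, days 6–12, saline vehicle; n = 8/group. Day 13: colon homogenized in RIPA, 50 μg protein run on 10–12% SDS-PAGE. Blots probed for cleaved caspase-3/-9, detected by ECL, β-actin for loading, densitometry; n = 5.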

[3] = tested on: Mus musculus; assay: Antiapoptotic activity in C57BL/6 mouse assessed as reduction of DSS-induced cleaved caspase-3 level in colon at 7.5 to 30 mg/kg, ip qd administered on day 6 to 12 post DSS-challenge measured on day 13 by Western blotting analysis; summary of the method: as §2
[4] = tested on: Mus musculus; assay: Antiinflammatory activity in DSS-induced acute colitis C57BL/6 mouse model assessed as upregulation of IkappaB-alpha protein expression at 15 to 30 mg/kg, ip qd administered on day 6 to 12 post DSS-challenge measured on day 13 by Western blotting analysis
Summary of the method: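 Male C57BL/6 mice received 2.0% DSS water for 5 days, then daily ip dosing in saline on days 6–12. On day 13, colon tissue was homogenized in ice-cold RIPA (0.1 g/mL). 50 μg protein was blotted on nitrocellulose and probed for IκBα overnight at 4 °C. ECL detection, normalized to β-actin by densitometry; n = 5.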

[5] = tested on: Mus musculus; assay: Antiinflammatory activity in DSS-treated C57BL/6 mouse assessed as effect on IL-10 production in colon at 7.5 to 30 mg/kg, ip qd administered on day 6 to 12 post DSS-challenge measured on day 13 by ELISA
Summary of the method: (§3)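 Colitis induced in male C57BL/6 mice with 2.0% (w/v) DSS drinking water for days 0–5, then ip once daily days 6–12 (saline vehicle); 8 mice/group. Day 13: colon homogenized in phosphate buffer with Tween-20, PMSF, benzethonium chloride, EDTA and aprotinin, spun 16000g 15 min at 4 °C. TNF-α, IL-1β, IL-6 and IL-10 measured by ELISA, normalized to Bradford protein, reported as pg/mg.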

[6] = tested on: Mus musculus; assay: Antiinflammatory activity in ip dosed C57BL/6 mouse assessed as reduction of DSS-induced IL-6 production in colon administered qd on day 6 to 12 post DSS-challenge measured on day 13 by ELISA; summary of the method: as §3
[7] = tested on: Mus musculus; assay: Antiinflammatory activity in ip dosed C57BL/6 mouse assessed as reduction of DSS-induced IL-1beta production in colon administered qd on day 6 to 12 post DSS-challenge measured on day 13 by ELISA; summary of the method: as §3
[8] = tested on: Mus musculus; assay: Antiinflammatory activity in ip dosed C57BL/6 mouse assessed as reduction of DSS-induced TNF-alpha production in colon administered qd on day 6 to 12 post DSS-challenge measured on day 13 by ELISA; summary of the method: as §3
[9] = tested on: Mus musculus; assay: In vivo inhibition of myeloperoxidase activity in colon homogenates of DSS-induced acute colitis C57BL/6 mouse model at 7.5 to 30 mg/kg, ip qd administered on day 6 to 12 post DSS-challenge measured on day 13
Summary of the method: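 Day 13 colons from DSS-colitic male C57BL/6 mice (2.0% DSS for 5 days; ip daily days 6–12; n = 8) were homogenized in 0.5% HTAB (1 mL/100 mg) and spun 19000g 15 min at 4 °C. Supernatant was mixed with 50 mmol pH 6.0 phosphate buffer containing 0.0005% o-dianisidine and 0.1% H2O2. Rate of OD460 change at 25 °C was read and expressed as units/g wet tissue.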

[10] = tested on: Mus musculus; assay: Antiulcerative colitis activity in C57BL/6 mouse assessed as attenuation of DSS-induced lesions formation at 7.5 to 30 mg/kg, ip qd administered on day 6 to 12 post DSS-challenge measured on day 13 by hematoxylin/eosin staining-based assay
Summary of the method: (§4)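 DSS colitis (2.0% in drinking water, 5 days) in male C57BL/6 mice treated ip once daily days 6–12, n = 8. Day 13 colons opened, washed in ice-cold PBS, fixed overnight in 4% paraformaldehyde, paraffin-embedded. 5 μm sections stained with H&E and scored histologically, including inflammation severity.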

[11] = tested on: Mus musculus; assay: Antiulcerative colitis activity in C57BL/6 mouse assessed as attenuation of DSS-induced crypt destruction at 7.5 to 30 mg/kg, ip qd administered on day 6 to 12 post DSS-challenge measured on day 13 by hematoxylin/eosin staining-based assay; summary of the method: as §4
[12] = tested on: Mus musculus; assay: Antiulcerative colitis activity in C57BL/6 mouse assessed as inhibition of DSS-induced shortening of colon length at 30 mg/kg, ip qd administered on day 6 to 12 post DSS-challenge measured on day 13; set-up: dose 30 mg/kg
Summary of the method: (§5)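 Mice (male C57BL/6, 20–24 g) drank 2.0% DSS for 5 days. Animals with weight loss, diarrhea and bleeding on day 6 were randomized and given ip doses once daily to day 12, saline as vehicle; n = 8. Colon length was measured after sacrifice on day 13.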

[13] = tested on: Mus musculus; assay: Antiulcerative colitis activity in ip dosed C57BL/6 mouse assessed as inhibition of DSS-induced shortening of colon length administered qd on day 6 to 12 post DSS-challenge measured on day 13; summary of the method: as §5
[14] = tested on: Mus musculus; assay: Antiulcerative colitis activity in C57BL/6 mouse assessed as recovery of DSS-induced body weight loss at 7.5 to 30 mg/kg, ip qd administered on day 6 to 12 post DSS-challenge measured on day 8; summary of the method: as §1
[15] = tested on: Mus musculus; assay: Antiulcerative colitis activity in DSS-induced acute colitis C57BL/6 mouse model assessed as decrease in disease activity index at 15 to 30 mg/kg, ip qd administered on day 6 to 12 post DSS-challenge measured on day 13
[16] = tested on: Mus musculus; assay: Antiulcerative colitis activity in C57BL/6 mouse assessed as attenuation of DSS-induced inflammatory cell infiltration at 7.5 to 30 mg/kg, ip qd administered on day 6 to 12 post DSS-challenge measured on day 13 by hematoxylin/eosin staining-based assay; summary of the method: as §4

Structure (SMILES): O=C(O[C@@H]1O[C@@H]2COC(=O)c3cc(O)c(O)c(O)c3-c3c(cc(O)c(O)c3O)C(=O)O[C@H]([C@H]1O)[C@@H]2O)c1cc(O)c(O)c(O)c1
- Activity [1]: Active
- Activity [2]: Active
- Activity [3]: Active
- Activity [4]: Active
- Activity [5]: inactive
- Activity [6]: Dose-dependent effect
- Activity [7]: Dose-dependent effect
- Activity [8]: Dose-dependent effect
- inhibition [9]: Active
- Activity [10]: Active
- Activity [11]: Active
- inhibition [12]: Active
- inhibition [13]: Dose-dependent effect
- Activity [14]: Active
- Activity [15]: Active
- Activity [16]: Active
